One may read the IC50 as the midpoint of a concentration-inhibition curve. As a reminder, the Ki is a dissociation constant, usually derived from enzyme kinetics or from competition with a known ligand.

Here are results for 9 molecules from ChEMBL document CHEMBL1795285, “Facile fabrication of promising protein tyrosine phosphatase (PTP) inhibitor entities based on 'clicked' serine/threonine-monosaccharide hybrids” (Bioorg Med Chem, 2011).

The test system of one assay is HCT-116. Kind of assay: Cytotoxicity against human HCT116 cells after 72 hrs by MTT assay. It is filed as functional, cell-based. The following applies: HCT-116, 72 h. Summed up: (§1)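 Cells seeded at 2000/well and held 24 h at 37 °C, 5% CO2 before treatment. After a 3 h MTT incubation, medium was replaced by DMSO. Absorbance read at 550 nm against a 690 nm reference, with OD taken as proportional to viable cell number.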

The subject of a further assay is A549. The assay can be described thus: Cytotoxicity against human A549 cells after 72 hrs by MTT assay. It is filed as functional, cell-based. To be noted: A549, 72 h. Summed up:
as §1
Background: Formazan colour is commonly taken as a measure of viable cells.

For a further assay, the system named is HeLa. Kind of assay: Cytotoxicity against human HeLa cells after 72 hrs by MTT assay. It is filed as functional, cell-based. A digest of the protocol: as §1
In assay [1] the target is Receptor-type tyrosine-protein phosphatase F (Homo sapiens, UniProt P10586). Kind of assay: Inhibition of human LAR.
For assay [2], the target named is Tyrosine-protein phosphatase non-receptor type 6 (Homo sapiens, UniProt P29350). The assay can be described thus: Inhibition of SHP1.
The target of assay [3] is T1, Tyrosine-protein phosphatase non-receptor type 11 (Homo sapiens, UniProt Q06124).
T1 sequence (Q06124 whole entry): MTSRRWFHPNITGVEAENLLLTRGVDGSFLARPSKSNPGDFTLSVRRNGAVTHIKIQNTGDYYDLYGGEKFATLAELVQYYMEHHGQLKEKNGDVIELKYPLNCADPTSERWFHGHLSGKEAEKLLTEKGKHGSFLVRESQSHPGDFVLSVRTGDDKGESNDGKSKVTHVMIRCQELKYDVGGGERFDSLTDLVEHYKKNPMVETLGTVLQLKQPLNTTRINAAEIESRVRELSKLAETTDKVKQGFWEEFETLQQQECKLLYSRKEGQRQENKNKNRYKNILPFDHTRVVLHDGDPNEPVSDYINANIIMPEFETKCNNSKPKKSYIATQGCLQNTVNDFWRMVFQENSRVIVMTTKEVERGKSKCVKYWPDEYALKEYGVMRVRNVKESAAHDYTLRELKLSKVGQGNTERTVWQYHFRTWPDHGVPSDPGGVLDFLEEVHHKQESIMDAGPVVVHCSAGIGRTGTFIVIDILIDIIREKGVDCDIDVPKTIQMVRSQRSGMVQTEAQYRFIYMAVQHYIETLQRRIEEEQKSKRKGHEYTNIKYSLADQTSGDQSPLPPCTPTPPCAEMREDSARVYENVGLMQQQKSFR
The assay can be described thus: Inhibition of SHP2.

The target in assay [4] is T2, M-phase inducer phosphatase 1 (Homo sapiens, UniProt P30304).
T2 sequence (P30304 whole entry): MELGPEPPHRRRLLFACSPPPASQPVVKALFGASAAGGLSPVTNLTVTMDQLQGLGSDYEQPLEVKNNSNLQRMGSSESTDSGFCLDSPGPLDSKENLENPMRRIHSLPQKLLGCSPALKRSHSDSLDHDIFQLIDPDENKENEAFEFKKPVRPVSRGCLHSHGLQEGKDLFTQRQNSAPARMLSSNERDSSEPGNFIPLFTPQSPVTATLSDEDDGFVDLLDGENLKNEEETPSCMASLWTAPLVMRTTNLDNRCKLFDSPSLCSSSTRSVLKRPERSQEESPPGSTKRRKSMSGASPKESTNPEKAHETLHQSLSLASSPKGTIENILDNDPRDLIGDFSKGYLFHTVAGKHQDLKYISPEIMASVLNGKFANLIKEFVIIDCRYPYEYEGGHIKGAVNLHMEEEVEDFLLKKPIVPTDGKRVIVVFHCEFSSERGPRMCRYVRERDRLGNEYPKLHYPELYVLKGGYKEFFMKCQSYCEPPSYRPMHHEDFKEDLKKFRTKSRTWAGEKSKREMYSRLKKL
The assay can be described thus: Inhibition of human CDC25A.

The target in assay [5] is T3, M-phase inducer phosphatase 2 (Homo sapiens, UniProt P30305).
T3 sequence (P30305 whole entry): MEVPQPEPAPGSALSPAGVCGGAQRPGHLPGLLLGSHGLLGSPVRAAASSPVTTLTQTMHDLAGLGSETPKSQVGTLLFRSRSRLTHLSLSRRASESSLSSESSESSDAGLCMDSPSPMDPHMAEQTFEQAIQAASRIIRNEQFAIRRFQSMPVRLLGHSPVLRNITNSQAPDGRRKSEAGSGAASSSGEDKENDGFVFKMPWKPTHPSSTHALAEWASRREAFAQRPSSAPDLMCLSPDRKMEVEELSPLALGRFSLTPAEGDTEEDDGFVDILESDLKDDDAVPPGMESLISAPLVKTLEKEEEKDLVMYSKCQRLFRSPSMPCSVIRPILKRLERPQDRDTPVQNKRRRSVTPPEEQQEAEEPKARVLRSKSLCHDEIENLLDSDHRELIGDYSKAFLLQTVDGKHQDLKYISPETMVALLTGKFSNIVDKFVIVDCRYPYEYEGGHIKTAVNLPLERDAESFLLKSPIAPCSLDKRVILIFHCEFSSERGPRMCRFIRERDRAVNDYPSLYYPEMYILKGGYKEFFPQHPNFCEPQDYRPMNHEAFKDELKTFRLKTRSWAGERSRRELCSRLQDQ
Kind of assay: Inhibition of human Cdc25B.

Assay [6] addresses T4, Tyrosine-protein phosphatase non-receptor type 2 (Homo sapiens, UniProt P17706).
T4 sequence (P17706 whole entry): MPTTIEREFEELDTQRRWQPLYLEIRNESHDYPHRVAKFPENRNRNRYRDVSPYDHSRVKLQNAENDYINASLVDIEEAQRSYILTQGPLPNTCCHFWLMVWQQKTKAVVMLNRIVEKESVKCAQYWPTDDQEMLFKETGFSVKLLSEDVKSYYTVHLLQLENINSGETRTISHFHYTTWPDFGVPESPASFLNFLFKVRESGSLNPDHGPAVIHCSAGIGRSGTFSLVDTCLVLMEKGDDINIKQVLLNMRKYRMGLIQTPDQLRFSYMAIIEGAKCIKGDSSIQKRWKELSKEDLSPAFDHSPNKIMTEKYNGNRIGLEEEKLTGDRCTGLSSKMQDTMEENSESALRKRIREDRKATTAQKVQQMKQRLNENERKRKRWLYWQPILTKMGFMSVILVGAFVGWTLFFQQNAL
Kind of assay: Inhibition of TCPTP.

The target of assay [7] is T5, Tyrosine-protein phosphatase non-receptor type 1 (Homo sapiens, UniProt P18031).
T5 sequence (P18031 whole entry): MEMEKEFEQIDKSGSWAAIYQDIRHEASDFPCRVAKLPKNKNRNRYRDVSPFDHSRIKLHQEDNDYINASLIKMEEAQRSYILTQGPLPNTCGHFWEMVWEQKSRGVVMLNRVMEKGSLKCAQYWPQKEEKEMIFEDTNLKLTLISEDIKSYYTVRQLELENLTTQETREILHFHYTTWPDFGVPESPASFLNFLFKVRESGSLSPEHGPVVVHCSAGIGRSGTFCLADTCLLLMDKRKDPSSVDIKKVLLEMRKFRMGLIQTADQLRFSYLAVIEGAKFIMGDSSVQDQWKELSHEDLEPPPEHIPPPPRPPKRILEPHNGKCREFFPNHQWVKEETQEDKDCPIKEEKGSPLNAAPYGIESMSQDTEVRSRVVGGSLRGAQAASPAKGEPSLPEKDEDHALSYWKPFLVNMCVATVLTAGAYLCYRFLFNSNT
Kind of assay: Inhibition of human recombinant […] catalytic domain using pNPP substrate. A digest of the protocol:
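Recombinant human PTP1B catalytic domain (30 nM) with 2 mM pNPP in 50 mM MOPS, pH 6.5, at 30 °C. Inhibitor diluted around the estimated IC50. Initial rate taken from the early linear part of the 405 nm trace over 2 min. IC50 from nonlinear fit of % inhibition vs [I] with a Hill-coefficient equation. Means of three experiments.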

Assay [8] concerns the target T6, M-phase inducer phosphatase 2 (Homo sapiens) (UniProt P30305).
T6 sequence (whole entry): T3 sequence (P30305 whole entry)
Kind of assay: Mixed type inhibition of human Cdc25B using pNPP substrate at 30 degC and pH 6.5 by Eadie-Hofstee plot.

Assay [9] has as its target T5, Tyrosine-protein phosphatase non-receptor type 1. The assay can be described thus: Competitive inhibition of human recombinant […] catalytic domain using pNPP substrate at 30 degC and pH 6.5 by Eadie-Hofstee plot. A digest of the protocol:
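For the inhibition-mode study, 30 nM PTP1B was run in 50 mM MOPS, pH 6.5, at 30 °C. pNPP was varied in twofold dilutions up to 80 mM, at several inhibitor concentrations. pNP release was read at 405 nm.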

Calls of active or inactive are those of the source. The rule behind the calls is not given here.

Sequence of Receptor-type tyrosine-protein phosphatase F (P10586 whole entry): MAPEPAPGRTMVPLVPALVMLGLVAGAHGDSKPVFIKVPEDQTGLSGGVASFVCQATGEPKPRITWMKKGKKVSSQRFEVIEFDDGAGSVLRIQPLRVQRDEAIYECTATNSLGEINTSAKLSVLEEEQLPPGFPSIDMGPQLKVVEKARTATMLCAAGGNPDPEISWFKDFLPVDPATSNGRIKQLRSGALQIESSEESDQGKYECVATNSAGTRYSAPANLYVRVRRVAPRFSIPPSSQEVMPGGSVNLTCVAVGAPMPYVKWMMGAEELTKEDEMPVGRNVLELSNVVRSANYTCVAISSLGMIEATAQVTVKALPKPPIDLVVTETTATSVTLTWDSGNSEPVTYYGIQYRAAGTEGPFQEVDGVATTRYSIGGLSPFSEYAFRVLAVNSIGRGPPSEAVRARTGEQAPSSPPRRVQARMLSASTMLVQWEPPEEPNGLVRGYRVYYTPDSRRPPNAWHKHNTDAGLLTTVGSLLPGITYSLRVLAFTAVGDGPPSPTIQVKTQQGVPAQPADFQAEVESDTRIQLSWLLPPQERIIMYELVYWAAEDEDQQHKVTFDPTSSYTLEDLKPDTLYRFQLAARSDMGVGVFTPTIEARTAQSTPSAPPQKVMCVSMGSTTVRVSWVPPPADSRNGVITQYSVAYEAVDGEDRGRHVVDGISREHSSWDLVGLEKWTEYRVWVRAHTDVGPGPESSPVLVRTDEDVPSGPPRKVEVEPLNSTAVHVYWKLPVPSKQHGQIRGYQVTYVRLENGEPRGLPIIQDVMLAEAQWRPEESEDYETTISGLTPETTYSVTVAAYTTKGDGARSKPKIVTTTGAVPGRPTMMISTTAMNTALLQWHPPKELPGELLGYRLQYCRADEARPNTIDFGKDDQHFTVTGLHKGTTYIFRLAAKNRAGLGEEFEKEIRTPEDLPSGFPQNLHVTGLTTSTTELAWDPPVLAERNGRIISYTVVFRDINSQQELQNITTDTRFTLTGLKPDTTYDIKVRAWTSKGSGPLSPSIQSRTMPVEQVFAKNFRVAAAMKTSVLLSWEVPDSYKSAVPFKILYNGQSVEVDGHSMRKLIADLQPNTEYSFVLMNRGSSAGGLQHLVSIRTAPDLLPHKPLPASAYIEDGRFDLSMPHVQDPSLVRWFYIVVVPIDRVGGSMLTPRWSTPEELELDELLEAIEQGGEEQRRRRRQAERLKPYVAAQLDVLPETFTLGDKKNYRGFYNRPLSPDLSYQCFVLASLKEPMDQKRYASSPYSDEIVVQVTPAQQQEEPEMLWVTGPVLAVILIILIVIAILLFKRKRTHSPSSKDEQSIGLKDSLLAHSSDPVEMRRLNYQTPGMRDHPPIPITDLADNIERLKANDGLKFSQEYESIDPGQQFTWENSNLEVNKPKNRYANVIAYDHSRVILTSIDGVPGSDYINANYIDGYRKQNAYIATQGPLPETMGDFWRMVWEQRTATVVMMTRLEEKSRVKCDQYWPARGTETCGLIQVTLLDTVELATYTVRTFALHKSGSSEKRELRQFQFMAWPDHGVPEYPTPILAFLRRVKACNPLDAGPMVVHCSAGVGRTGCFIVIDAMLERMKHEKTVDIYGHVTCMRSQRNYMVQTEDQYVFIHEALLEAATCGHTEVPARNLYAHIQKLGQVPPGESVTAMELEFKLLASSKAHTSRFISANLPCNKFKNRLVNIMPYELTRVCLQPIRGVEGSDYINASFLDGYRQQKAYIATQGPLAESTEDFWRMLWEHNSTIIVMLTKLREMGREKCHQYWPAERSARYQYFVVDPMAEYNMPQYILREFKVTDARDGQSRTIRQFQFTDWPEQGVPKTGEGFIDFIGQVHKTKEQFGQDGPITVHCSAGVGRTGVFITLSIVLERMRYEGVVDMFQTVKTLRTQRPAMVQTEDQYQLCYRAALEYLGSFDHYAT
Sequence of Tyrosine-protein phosphatase non-receptor type 6 (P29350 whole entry): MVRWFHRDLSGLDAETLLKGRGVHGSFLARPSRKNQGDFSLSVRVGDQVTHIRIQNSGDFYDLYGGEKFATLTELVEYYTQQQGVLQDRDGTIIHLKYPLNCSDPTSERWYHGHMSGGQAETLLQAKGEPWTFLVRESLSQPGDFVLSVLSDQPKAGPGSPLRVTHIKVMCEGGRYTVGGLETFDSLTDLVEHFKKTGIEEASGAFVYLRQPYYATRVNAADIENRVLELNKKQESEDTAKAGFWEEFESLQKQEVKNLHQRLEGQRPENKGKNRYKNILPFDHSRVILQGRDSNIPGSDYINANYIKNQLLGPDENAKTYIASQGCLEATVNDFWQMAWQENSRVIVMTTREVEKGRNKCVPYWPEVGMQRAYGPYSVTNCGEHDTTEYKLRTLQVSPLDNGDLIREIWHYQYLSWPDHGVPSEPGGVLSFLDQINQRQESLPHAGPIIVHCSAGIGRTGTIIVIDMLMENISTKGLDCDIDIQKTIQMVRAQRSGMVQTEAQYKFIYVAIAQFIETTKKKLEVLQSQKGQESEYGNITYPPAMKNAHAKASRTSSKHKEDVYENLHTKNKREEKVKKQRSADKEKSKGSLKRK

With `CO[C@H]1O[C@H](Cn2cc(CO[C@@H](C)[C@H](NC(=O)OC(C)(C)C)C(=O)O)nn2)[C@@H](OCc2ccccc2)[C@H](OCc2ccccc2)[C@@H]1OCc1ccccc1`, the IC50 is 32.2 µM with HCT-116; 57.2 µM in the assay with A549; 53.7 µM in the assay with HeLa; over 120 µM in assay [1]; over 120 µM in assay [2]; over 120 µM in [3]. The concentration for half-maximal inhibition (IC50) was determined as 51.6 µM in assay [4], 12.2 µM in assay [5], 105 µM in [6] and 26 µM in assay [7].
For `CO[C@H]1O[C@H](Cn2cc(COC[C@H](NC(=O)OC(C)(C)C)C(=O)O)nn2)[C@H](OCc2ccccc2)[C@H](OCc2ccccc2)[C@H]1OCc1ccccc1`, the 50% inhibitory concentration (IC50) (with HCT-116; with A549; with HeLa; in assay [1]; in assay [2]; in [3]) was over 120 µM throughout. Also, the half-maximal inhibitory concentration (IC50) is over 120 µM in [4], 20.6 µM in [5], 54.9 µM in [6] and 20.9 µM in assay [7].
Regarding `CC(C)(C)OC(=O)N[C@@H](COCc1cn([C@@H]2O[C@H](CO)[C@@H](O)[C@H](O)[C@H]2O)nn1)C(=O)O`, the 50% inhibitory concentration (IC50) in assay [1], in assay [2], in assay [3], in assay [5] and in assay [7] was over 120 µM each time.
In the case of `CO[C@H]1O[C@H](Cn2cc(COC[C@H](NC(=O)OC(C)(C)C)C(=O)O)nn2)[C@@H](OCc2ccccc2)[C@H](OCc2ccccc2)[C@H]1OCc1ccccc1`, the IC50 in the assay on HCT-116 is 46.3 µM; with A549, 120 µM; in the assay with HeLa, 75.4 µM; in assay [1], over 120 µM; in assay [2] it was over 120 µM; in assay [3], over 120 µM. Moreover, the half-maximal inhibitory concentration (IC50) in assay [4] is over 120 µM; in [5] it was 67.5 µM; in assay [6], over 120 µM; in assay [7], 67.8 µM.
In the case of `CO[C@H]1O[C@H](Cn2cc(CO[C@@H](C)[C@H](NC(=O)OC(C)(C)C)C(=O)O)nn2)[C@@H](OCc2ccccc2)[C@H](OCc2ccccc2)[C@H]1OCc1ccccc1`, the half-maximal inhibitory concentration (IC50) in the assay on HCT-116 was 33.5 µM; in the assay on A549 it was 62.8 µM; with HeLa, 69.5 µM; in assay [1] it was over 120 µM; in assay [2], over 120 µM; in [3], over 120 µM. Moreover, the IC50 in [4] stood at 119 µM; in assay [5], 27.1 µM; in assay [6] it was 80.7 µM; in assay [7], 22.3 µM.
Consider `CO[C@H]1O[C@H](Cn2cc(COC[C@H](NC(=O)OC(C)(C)C)C(=O)O)nn2)[C@@H](OCc2ccccc2)[C@H](OCc2ccccc2)[C@@H]1OCc1ccccc1`, for which the IC50 in the assay on HCT-116 was 32.3 µM; with A549, 97.3 µM; with HeLa, 54.2 µM; in [1], over 120 µM; in assay [2], over 120 µM; in assay [3] it was over 120 µM. Besides, the IC50 worked out at 26.8 µM in assay [4], 8.2 µM in [5], 89.2 µM in assay [6] and 18.5 µM in assay [7].
For `CC(C)(C)OC(=O)N[C@@H](COCc1cn([C@@H]2O[C@H](COCc3ccccc3)[C@@H](OCc3ccccc3)[C@H](OCc3ccccc3)[C@H]2OCc2ccccc2)nn1)C(=O)O`, the concentration for half-maximal inhibition (IC50) is 12.8 µM in the assay with HCT-116; 35.2 µM in the assay on A549; 25.3 µM in the assay with HeLa; over 120 µM in [1]; 40.4 µM in [2]; 47.6 µM in assay [3]. The IC50 in assay [4] came out at 24.3 µM; in assay [5], 6.2 µM; in assay [6] it was 12.5 µM; in [7], 5.9 µM. Further, the inhibition result in [8] is “Active”. Further, in assay [9], the inhibition constant (Ki) was 3.9 µM.
On to `C[C@H](OCc1cn([C@@H]2O[C@H](COCc3ccccc3)[C@@H](OCc3ccccc3)[C@H](OCc3ccccc3)[C@H]2OCc2ccccc2)nn1)[C@H](NC(=O)OC(C)(C)C)C(=O)O`, for which the IC50 in the assay on HCT-116 was 12 µM; with A549 it was 25.3 µM; in the assay on HeLa, 31.5 µM; in assay [1] it was over 120 µM; in assay [2] it was over 120 µM; in [3] it was over 120 µM. For the same molecule, the 50% inhibitory concentration (IC50) was 53 µM in assay [4], 11.6 µM in assay [5], 38.6 µM in assay [6] and 7.1 µM in assay [7].
In the case of `CO[C@H]1O[C@H](Cn2cc(CO[C@@H](C)[C@H](NC(=O)OC(C)(C)C)C(=O)O)nn2)[C@H](OCc2ccccc2)[C@H](OCc2ccccc2)[C@H]1OCc1ccccc1`, the 50% inhibitory concentration (IC50) with HCT-116 is 36.6 µM; in the assay with A549, 108 µM; in the assay with HeLa, 56.4 µM; in assay [1], over 120 µM; in assay [2] it was over 120 µM; in assay [3] it was over 120 µM. Also, the concentration for half-maximal inhibition (IC50) in [4] was over 120 µM; in [5] it was 31.1 µM; in assay [6], over 120 µM; in assay [7], 15.3 µM.
